Source: ChEMBL document CHEMBL1122331, “Conformational effects on the activity of drugs. 10. Synthesis, conformation, and pharmacological properties of 1-(2,5-dimethoxyphenyl)-2-aminoethanols and their morpholine analogues” (J Med Chem, 1983)

Columns and labels:
[1] = molecular target: T1, Adrenergic receptor alpha-1 (Rattus norvegicus) (UniProt P15823+P23944+P43140); assay: (§1) Tested for Alpha adrenergic receptor antagonistic activity on isolated rat vas deferens; assay type: functional, tissue-based
How it was run: (§2)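 Isolated rat vas deferens; contractions recorded isometrically with a force-displacement transducer.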

[2] = molecular target: T2, Adrenergic receptor alpha-1 (Rattus norvegicus, UniProt P15823+P23944+P43140); assay: as §1; assay type: functional, tissue-based; how it was run: as §2
T2 sequence (P15823 whole entry): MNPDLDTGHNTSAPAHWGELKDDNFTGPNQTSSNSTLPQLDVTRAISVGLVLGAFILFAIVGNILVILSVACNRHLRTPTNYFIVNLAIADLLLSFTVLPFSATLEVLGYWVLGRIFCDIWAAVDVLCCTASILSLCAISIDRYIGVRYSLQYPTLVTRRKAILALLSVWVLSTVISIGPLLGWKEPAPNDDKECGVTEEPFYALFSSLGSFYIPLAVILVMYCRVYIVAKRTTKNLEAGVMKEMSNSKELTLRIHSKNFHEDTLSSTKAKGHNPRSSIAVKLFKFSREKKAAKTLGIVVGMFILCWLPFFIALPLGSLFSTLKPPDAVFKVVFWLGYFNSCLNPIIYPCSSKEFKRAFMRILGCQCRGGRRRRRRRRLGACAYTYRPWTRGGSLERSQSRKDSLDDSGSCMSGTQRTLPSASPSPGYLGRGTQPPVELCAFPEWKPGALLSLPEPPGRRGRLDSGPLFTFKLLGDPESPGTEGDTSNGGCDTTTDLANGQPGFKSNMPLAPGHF
T2 sequence (P23944 whole entry): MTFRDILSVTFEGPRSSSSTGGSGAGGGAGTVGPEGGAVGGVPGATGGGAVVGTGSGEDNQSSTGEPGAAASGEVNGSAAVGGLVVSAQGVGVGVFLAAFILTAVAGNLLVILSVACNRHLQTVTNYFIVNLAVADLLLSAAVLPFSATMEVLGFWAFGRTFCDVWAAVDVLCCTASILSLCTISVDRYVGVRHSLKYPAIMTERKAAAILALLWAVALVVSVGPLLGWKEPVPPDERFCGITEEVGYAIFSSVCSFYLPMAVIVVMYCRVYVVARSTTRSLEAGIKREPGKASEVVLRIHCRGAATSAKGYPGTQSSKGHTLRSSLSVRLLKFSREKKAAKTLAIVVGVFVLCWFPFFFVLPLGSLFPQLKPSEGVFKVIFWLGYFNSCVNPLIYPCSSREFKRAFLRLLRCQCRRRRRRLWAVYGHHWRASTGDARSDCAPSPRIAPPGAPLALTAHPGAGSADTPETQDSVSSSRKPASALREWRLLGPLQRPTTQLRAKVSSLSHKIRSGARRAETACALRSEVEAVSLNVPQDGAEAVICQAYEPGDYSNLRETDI
T2 sequence (P43140 whole entry): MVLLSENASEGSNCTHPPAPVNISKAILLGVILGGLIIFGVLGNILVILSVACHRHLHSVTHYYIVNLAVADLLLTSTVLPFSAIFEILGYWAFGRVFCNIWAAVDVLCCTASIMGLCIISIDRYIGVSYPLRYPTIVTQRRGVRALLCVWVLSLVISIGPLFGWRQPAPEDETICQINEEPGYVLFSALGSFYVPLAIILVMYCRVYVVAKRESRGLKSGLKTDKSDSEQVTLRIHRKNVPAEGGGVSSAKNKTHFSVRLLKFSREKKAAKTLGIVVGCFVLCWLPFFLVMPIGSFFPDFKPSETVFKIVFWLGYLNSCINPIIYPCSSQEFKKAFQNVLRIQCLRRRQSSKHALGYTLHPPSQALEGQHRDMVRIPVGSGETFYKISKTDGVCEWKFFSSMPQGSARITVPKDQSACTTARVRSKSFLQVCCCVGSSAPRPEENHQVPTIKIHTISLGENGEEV

[3] = molecular target: T1, Adrenergic receptor alpha-1 (Rattus norvegicus); assay: (§3) Tested for alpha adrenergic receptor agonistic activity on isolated rat vas deferens; assay type: functional, tissue-based; how it was run: as §2
[4] = molecular target: T2, Adrenergic receptor alpha-1; assay: as §3; assay type: functional, tissue-based; how it was run: as §2
[5] = molecular target: T1, Adrenergic receptor alpha-1 (Rattus norvegicus); conditions: Vas deferens
[6] = molecular target: T1, Adrenergic receptor alpha-1 (Rattus norvegicus); conditions: Vas deferens; remark: listed apart in the source
[7] = molecular target: T3, Adrenergic receptor beta (Homo sapiens, UniProt P08588+P07550+P13945); conditions: Cavia porcellus
[8] = molecular target: T3, Adrenergic receptor beta; assay: Inhibition of beta adrenergic receptor on isolated guinea pig atria against isoprenaline at 4E-8M; design: species or system Cavia porcellus; conditions: target entry is the homologue from another species

COc1ccc(OC)c(C2CN(C)CCO2)c1 (stereo not drawn)
pA2-pA10 [1]: 0.76 | pA10 [1]: 2.85 | pA2 [2]: 3.61

COc1ccc(OC)c(C2CN(C(C)C)CCO2)c1 (stereo not drawn)
pA2-pA10 [1]: 0.19 | pA10 [1]: 2.95 | pA2 [2]: 3.14

Cc1ccc(N(CC2=NCCN2)c2cccc(O)c2)cc1
pA10 [3]: 6.02

CNCC(O)c1cc(OC)ccc1OC (stereo not drawn)
pA2 [4]: 3.91 | pA10 [3]: 3.16 | pD2 [3]: 5.22 | pD10 [3]: 6.07

COc1ccc(OC)c(C2OCCNC2C)c1 (stereo not drawn)
pA2-pA10 [1]: 0.27 | pA10 [1]: 3.2 | pA2 [2]: 3.48

COc1ccc(OC)c(C(O)CN)c1 (stereo not drawn) [DESGLYMIDODRINE]
pD2 [5]: 5.15 | pA2-pA10 [1]: 0.74 | pA10 [1]: 3.3 | pD10 [6]: 6 | pA2 [2]: 4.04

COc1ccc(OC)c(C(O)C(C)N)c1 (stereo not drawn)
pD2 [5]: 4.42 | pD10 [6]: 5.61

COc1ccc(OC)c(C2CNCCO2)c1 (stereo not drawn)
pA2-pA10 [1]: 0.45 | pA10 [1]: 2.95 | pA2 [2]: 3.4

COc1ccc(OC)c(C(O)CNC(C)C)c1 (stereo not drawn)
pA10 [7]: 4.08 | pA2 [8]: 4.77 | pA2-pA10 [1]: 0.26 | pA10 [1]: 2.48
